# Experimental data collected from several papers.
# Each line is one published result; the experiments were not run side by side.
# Target: Protein-tyrosine kinase 2-beta (PTK2B, Homo sapiens, UniProt Q14289)
SMILES,test,conditions,endpoint,result
CC/C(=N\NC(=O)NCc1cccc(O)c1)c1ccc(O)c(C)c1O,"enzyme activity, inhibitor",0.1 µM,inhibition,-0.1%
Cc1ccc(C(=O)NCc2ccsc2)cc1C#Cc1cn(C(C)C)c2ncnc(N)c12,"enzyme activity, inhibitor",1 µM,activity vs control,57%
Cc1ccc(Nc2nccc(N(C)c3ccc4c(C)n(C)nc4c3)n2)cc1S(N)(=O)=O,"enzyme activity, inhibitor",0.3 µM,inhibition,6%
COc1cc(Cl)c(C(=O)N[C@@H](CN[C@H]2CC[C@@H](N)CC2)Cc2ccc(C#N)cc2)cc1-c1ccc(CN[C@H](C)c2ccc(C)cc2)o1,"enzyme activity, inhibitor",1 µM,remaining activity,101%
CN([C@@H]1CCc2c(CC(=O)O)c3cc(S(C)(=O)=O)ccc3n2C1)S(=O)(=O)c1ccc(F)cc1,"cell-free assay, competition with immobilised ligand",1 µM,remaining binding,100%
COc1cc2c(Nc3ccc(Br)cc3F)ncnc2cc1OCC1CCN(C)CC1,cell-free assay,0.5 µM,remaining signal,99.5%
CNC(=O)c1cc(Oc2ccc(NC(=O)Nc3ccc(Cl)c(C(F)(F)F)c3)cc2)ccn1,"enzyme activity, inhibitor",0.3 µM,inhibition,-3%
COc1cc2ncnc(Nc3ccc(F)c(Cl)c3)c2cc1OCCCN1CCOCC1,cell-free assay,0.5 µM,remaining signal,98.9%
Cc1[nH]c(/C=C2\C(=O)Nc3ccc(F)cc32)c(C)c1C(=O)N[C@H]1CCN(C(=O)N(C)C)C1,"enzyme activity, inhibitor",0.1 µM,remaining activity,109%
COc1cc2ncnc(Nc3ccc(Oc4ccccc4)c(C)c3C)c2cc1OC,"enzyme activity, inhibitor",1 µM,inhibition,1%
O=C1Nc2ccc(Cl)cc2C1=Cc1cc(Cl)c(O)c(Cl)c1,cell-free assay,0.5 µM,remaining signal,96.7%
CCS(=O)(=O)c1cc2cc(C[C@](O)(CC(C)(C)c3ccc(F)cc3C(N)=O)C(F)(F)F)[nH]c2cn1,"cell-free assay, competition with immobilised ligand",1 µM,remaining binding,100%
CCN(CC)CCNC(=O)c1c(C)[nH]c(/C=C2\C(=O)Nc3ccc(F)cc32)c1C,"enzyme activity, inhibitor",1 µM,remaining activity,30%
O=C(Nc1cnn(-c2csc(C(=O)NC3COC3)c2)c1)Nc1ccccc1Cl,"enzyme activity, inhibitor",5 µM,remaining activity,93.5%
CC(C)(C)c1nc2c(s1)c1nc(N)ncc1c1ccc(NS(=O)(=O)c3c(F)cccc3F)c(F)c12,"enzyme activity, inhibitor, radiometric",1 µM,remaining activity,91%
Cc1nc(C2CCN(C(=O)c3ccc(OC(F)(F)F)cc3N)CC2)c2ncc(N3CCN(C)CC3)cc2n1,"cell-free assay, competition with immobilised ligand",1 µM,remaining binding,100%
Cc1cnc(NC2CCOCC2)nc1-n1cnc(C(=O)NC(CN)c2cc(F)cc(Cl)c2)c1 (stereo not shown),"enzyme activity, inhibitor, radiometric",1 µM,remaining activity,99%
CCc1ccccc1C(=O)Nc1n[nH]c2c(C)c(F)c(C3C(C#N)=C(C)N(C)C(C)=C3C#N)cc12,"cell-free assay, competition with immobilised ligand",1 µM,remaining binding,92%
COc1cc2c(N3CCN(C(=O)Nc4ccc(OC(C)C)cc4)CC3)ncnc2cc1OCCCN1CCCCC1,cell-free assay,0.5 µM,remaining signal,99.3%
CNC(=O)c1ccc(Nc2ncc(C(F)(F)F)c(NCc3nccnc3N(C)S(C)(=O)=O)n2)cc1,"binding, competition with immobilised ligand",1 µM,remaining binding,8.3%
CCN(CC)CCNC(=O)c1c(C)[nH]c(/C=C2\C(=O)Nc3ccc(F)cc32)c1C,"enzyme activity, inhibitor",0.3 µM,inhibition,59%
Cc1c(NC(=O)c2cc(C(N)=O)nc3cc(F)ccc23)c(C(F)(F)F)nn1Cc1ccc(C(C)(C)C)cc1,"cell-free assay, competition with immobilised ligand",1 µM,remaining binding,92%
Nc1ncnc2occ(-c3ccc(NC(=O)Nc4cc(C(F)(F)F)ccc4F)cc3)c12,"cell-free assay, inhibitor",20 µM,remaining signal,2.8%
O=C(N1CCS(=O)(=O)CC1)N1C[C@H](c2ccc(OC(F)(F)F)cc2)C[C@H](c2nc(C3CC3)no2)C1,"cell-free assay, competition with immobilised ligand",1 µM,remaining binding,99%
CNC(=O)c1cc2c(Oc3ccc(NC(=O)C4(C(=O)Nc5ccc(F)cc5)CC4)cc3)ccnc2cc1OC,"enzyme activity, inhibitor, radiometric",1 µM,inhibition,79%
CC(C)(O)[C@H]1CC[C@H](Nc2ccc3ncc(-c4cccc(C(F)(F)F)c4)n3n2)CC1,"enzyme activity, inhibitor",1 µM,remaining activity,94.4%
Cc1noc([C@H]2C[C@@H](c3ccc(C(F)(F)F)cc3)CN(C(=O)N3CCS(=O)(=O)C3)C2)n1,"cell-free assay, competition with immobilised ligand",1 µM,remaining binding,100%
O=C(Nc1cnn(-c2csc(C(=O)NC3COC3)c2)c1)Nc1c(F)cccc1Cl,"enzyme activity, inhibitor",5 µM,remaining activity,91%
